Hits are enriched below; roughly 2.5% of the tested compounds scored in any of these assays.
SENP8 block-1 = inhibitors of human SENP8 protease | Q96LD8 | recombinant SENP8, Nedd8 substrate fluorescence | inhibition, % at 20 µM | 360,000 compounds, 0.64% hits | AID 602440; in the data active means inhibition mostly above about 40%, no sharp cut-off; inactive means mostly below about 27%
Target sequence (Q96LD8 whole entry, looked up): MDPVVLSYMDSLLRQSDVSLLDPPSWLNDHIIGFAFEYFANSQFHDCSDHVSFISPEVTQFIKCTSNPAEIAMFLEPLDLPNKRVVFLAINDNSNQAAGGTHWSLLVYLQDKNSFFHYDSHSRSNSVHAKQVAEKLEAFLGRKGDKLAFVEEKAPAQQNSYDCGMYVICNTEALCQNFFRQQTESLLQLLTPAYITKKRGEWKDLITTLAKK
SENP1 FRET inh = inhibitors of human SENP1 SUMO protease catalytic domain; 360,000 compounds, 0.21% hits; recombinant SENP1 catalytic domain, CyPet-SUMO1-YPet FRET cleavage; inhibition, % at 10 µM;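 active means inhibition at least 30% at 10 µM, raw YFP signal under a set limit, fluorescence ratio 0.5 to 1.5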
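Material: hSENP1 catalytic domain, recombinant; medium: Tris pH 8 with BME, BSA, NP40 and catalase; compound: single concentration of 10 µM compound, 0.5% DMSO final; technique: FRET read of cyan and yellow fluorescence; timing: 50 min enzyme reaction, room temperature, light-protected; reagent: SFCypet-SUMO1-SFYpet substrate at 25 nM; control set: no-enzyme low, enzyme-DMSO high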
SENP6 inh = SENP6 protease inhibition; inhibition, % at 10 µM; Q9GZR1; AID 2599; 330,000 compounds, 1.8% hits; Recombinant SENP6 catalytic domain, aminoluciferin luminescence;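 active means inhibition above about 50% at the single tested dose, limit read from the data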
SENP8 block-2 = inhibitors of human SENP8 protease. inhibition, % at 10 µM. purified SENP8, Z-RLRGG-aminoluciferin cleavage, luminescence. 330,000 compounds, 1.2% hits; in the data active means inhibition above about 50%
SENP7 inh = blocks the human protease SENP7 | recombinant SENP7, Z-RLRGG-aminoluciferin luminescence, 40 min | Q9BQF6 | 330,000 compounds, 1.5% hits | inhibition, % at 5 µM | AID 434973;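 active means inhibition above about 50% at the single test dose, limit read from the data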
Target sequence (Q9BQF6 706-1050 limits assumed): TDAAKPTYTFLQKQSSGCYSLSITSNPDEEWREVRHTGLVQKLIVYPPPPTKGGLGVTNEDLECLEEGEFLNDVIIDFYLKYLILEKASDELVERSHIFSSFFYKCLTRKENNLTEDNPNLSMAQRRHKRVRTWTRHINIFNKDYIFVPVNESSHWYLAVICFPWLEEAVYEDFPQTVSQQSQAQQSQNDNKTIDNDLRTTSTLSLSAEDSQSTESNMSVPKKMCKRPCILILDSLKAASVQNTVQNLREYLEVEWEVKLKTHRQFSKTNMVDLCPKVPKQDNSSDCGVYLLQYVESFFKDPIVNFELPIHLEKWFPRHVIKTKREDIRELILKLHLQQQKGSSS
Numbers stand for hits.

How did CCc1ccccc1N1C(=O)/C(=C/c2ccc(N3CCN(C)CC3)o2)C(=O)NC1=S do in these assays?
SENP8 block-1: inactive; SENP1 FRET inh: 42.6; SENP6 inh: inactive; SENP8 block-2: inactive; SENP7 inh: inactive

How did NS(=O)(=O)c1ccc(N=Nc2c(O)[nH]c(=S)[nH]c2=O)cc1 do in these assays?
SENP8 block-1: inactive; SENP1 FRET inh: inactive; SENP6 inh: inactive; SENP8 block-2: inactive; SENP7 inh: inactive

How did CC(C)(C)c1cc(C=C(C#N)C#N)cc(C(C)(C)C)c1O do in these assays?
SENP8 block-1: 39.9; SENP1 FRET inh: inactive; SENP6 inh: inactive; SENP8 block-2: inactive; SENP7 inh: inactive

What do the screens show for `C[n+]1c(-c2ccccc2)c2cc(N)ccc2c2ccc(N)cc21`?
SENP8 block-1: 94.7; SENP1 FRET inh: inactive; SENP6 inh: 81.8; SENP8 block-2: 92.6; SENP7 inh: 94.6

What do the screens show for `O=C1c2ccccc2-c2cc3ccccc3cc21`?
SENP8 block-1: inactive; SENP1 FRET inh: inactive

Results for O=c1[nH]c(=S)n(-c2ccccc2F)c(O)c1C=Nc1ccc(N2CCOCC2)cc1 ?
SENP8 block-1: inactive; SENP1 FRET inh: 67.4; SENP6 inh: inactive; SENP8 block-2: inactive; SENP7 inh: inactive

Results for Fc1c(F)c(F)c(N2CCNCC2)c(F)c1F ?
SENP8 block-1: inactive; SENP1 FRET inh: inactive; SENP6 inh: inactive; SENP8 block-2: inactive; SENP7 inh: inactive

What do the screens show for `Cc1cccc(N2C(=O)/C(=C/c3ccc(N4CCN(C)CC4)o3)C(=O)NC2=S)c1C`?
SENP8 block-1: inactive; SENP1 FRET inh: 33.9; SENP6 inh: inactive; SENP8 block-2: inactive; SENP7 inh: inactive

Results for O=C(O)c1cccc2c1NC(c1cccc([N+](=O)[O-])c1)C1CC(Sc3ccccc3[N+](=O)[O-])C(Cl)C21 (stereo not drawn) ?
SENP8 block-1: inactive; SENP1 FRET inh: inactive; SENP6 inh: inactive; SENP8 block-2: inactive; SENP7 inh: inactive

How did COC(=O)C1=C(C(=O)OC)C2OC1c1cc3ccccc3cc12 do in these assays?
SENP8 block-1: inactive; SENP1 FRET inh: inactive

What do the screens show for `CN1CCN(c2ccc(N)cc2)CC1`?
SENP8 block-1: 50.7; SENP1 FRET inh: inactive; SENP6 inh: inactive; SENP8 block-2: inactive; SENP7 inh: inactive

What do the screens show for `Cc1cc2c(C(C)C)c(O)c(O)c(C=O)c2c(O)c1-c1c(C)cc2c(C(C)C)c(O)c(O)c(C=O)c2c1O`?
SENP8 block-1: 39.3; SENP1 FRET inh: inactive

What do the screens show for `CC1=NN(c2ccccc2)C(=O)C1/C=C1\C(=O)NC(=O)N(c2cc(C)cc(C)c2)C1=O` (stereo not drawn)?
SENP8 block-1: 40.4; SENP1 FRET inh: inactive; SENP6 inh: inactive; SENP8 block-2: inactive; SENP7 inh: inactive

Results for COC(=O)C1=C(c2cccc(OCc3ccccc3)c2)C[C@@H]2CC[C@H]1N2C(=O)NCc1ccc2[nH]ccc2c1 ?
SENP8 block-1: inactive; SENP1 FRET inh: inactive; SENP6 inh: inactive; SENP8 block-2: inactive; SENP7 inh: inactive

How did O=c1[nH]c(O)c(N=Nc2ccc3c(c2)OCCO3)c(=O)[nH]1 do in these assays?
SENP8 block-1: inactive; SENP1 FRET inh: 39.1; SENP6 inh: inactive; SENP8 block-2: inactive; SENP7 inh: inactive

How did O=C1NCN(c2ccccc2)C12CCN(C(c1ccccc1)c1nnnn1C1CCCC1)CC2 (stereo not drawn) do in these assays?
SENP8 block-1: inactive; SENP1 FRET inh: inactive

What do the screens show for `Cc1ccc2c(c1Cl)NC(C(=O)O)C1CC(Sc3ccccc3[N+](=O)[O-])C(Cl)C21` (stereo not drawn)?
SENP8 block-1: inactive; SENP1 FRET inh: inactive; SENP6 inh: inactive; SENP8 block-2: inactive; SENP7 inh: inactive

Results for COC(=O)C1=C(c2ccc(C(C)=O)cc2)C[C@@H]2CC[C@H]1N2C(=O)NC1Cc2ccccc2C1 ?
SENP8 block-1: inactive; SENP1 FRET inh: inactive; SENP6 inh: inactive; SENP8 block-2: inactive; SENP7 inh: inactive

What do the screens show for `N#CC(C#N)=Cc1ccc(O)c(O)c1`?
SENP8 block-1: inactive; SENP1 FRET inh: inactive; SENP6 inh: inactive; SENP8 block-2: inactive; SENP7 inh: inactive

How did Cn1ncnc2c(=O)n(C)c(=O)nc1-2 do in these assays?
SENP8 block-1: 100.7; SENP1 FRET inh: 37.9; SENP6 inh: 95.2; SENP8 block-2: 95.9; SENP7 inh: 96.2

Results for O=C1C=C(N2CC2)c2ccccc2C1=O ?
SENP8 block-1: 63.8; SENP1 FRET inh: inactive

Results for CC[C@@H]1C=CC=CC[C@H](C)[C@@H](O)[C@@H](C)C(=O)[C@H](C)[C@@H](O)[C@H](C)C(=O)[C@H](C)[C@@H](O)[C@H](C)C=CC(=O)O[C@H]2[C@@H](C)[C@@H](CC1)O[C@@]1(CC[C@@H](C)[C@@H](C[C@H](C)O)O1)[C@@H]2C ?
SENP6 inh: inactive; SENP8 block-2: inactive; SENP7 inh: inactive

How did CCN(CC)C(=O)c1ccc2c(c1)C1C(Cl)C(Sc3ccccc3[N+](=O)[O-])CC1C(C(=O)O)N2 (stereo not drawn) do in these assays?
SENP8 block-1: 44.0; SENP1 FRET inh: inactive; SENP6 inh: inactive; SENP8 block-2: inactive; SENP7 inh: inactive

Results for O=c1[nH]c(=S)[nH]c(O)c1N=Nc1ccc2c(c1)OCO2 ?
SENP8 block-1: inactive; SENP1 FRET inh: inactive; SENP6 inh: 89.2; SENP8 block-2: 81.7; SENP7 inh: 84.6

Results for CC1=C(O)C(=O)C=C2C1=CC=C1C2(C)CCC2(C)C3CC(C)(C(=O)O)CCC3(C)CCC12C (stereo not drawn) ?
SENP8 block-1: inactive; SENP1 FRET inh: inactive

What do the screens show for `CN1C(=O)NC(=O)/C(=C/c2ccc([N+](=O)[O-])s2)C1=O`?
SENP8 block-1: 57.6; SENP1 FRET inh: inactive; SENP6 inh: inactive; SENP8 block-2: inactive; SENP7 inh: inactive

How did O=C1NC(=O)N(c2ccccc2)C(=O)/C1=C\c1ccc([N+](=O)[O-])s1 do in these assays?
SENP6 inh: inactive; SENP8 block-2: inactive; SENP7 inh: inactive

What do the screens show for `COCCNC(=O)c1c(N)n(Cc2ccco2)c2nc3ccccc3nc12`?
SENP8 block-1: inactive; SENP1 FRET inh: inactive; SENP6 inh: inactive; SENP8 block-2: inactive; SENP7 inh: inactive

Results for c1cc(OCCN2CC2)ccn1 ?
SENP8 block-1: inactive; SENP1 FRET inh: inactive

Results for O=C(O)c1ccc2c(c1)C1C(Cl)C(Sc3ccccc3[N+](=O)[O-])CC1C(c1cccc([N+](=O)[O-])c1)N2 (stereo not drawn) ?
SENP8 block-1: 49.3; SENP1 FRET inh: inactive

Results for CN1CCc2cc3c(c4c2C1Cc1ccccc1-4)OCO3 (stereo not drawn) ?
SENP8 block-1: inactive; SENP1 FRET inh: inactive; SENP6 inh: 70.1; SENP8 block-2: 63.6; SENP7 inh: 50.2

What do the screens show for `Cc1cccc(-n2c(-c3ccccc3)nc3ccccc3c2=O)n1`?
SENP8 block-1: inactive; SENP1 FRET inh: inactive; SENP6 inh: inactive; SENP8 block-2: inactive; SENP7 inh: inactive

Source: PubChem
